Published values from different studies.
Target: Platelet-derived growth factor receptor alpha (PDGFRA, Homo sapiens, UniProt P16234)

For CSc1cccnc1N1CCN(Cc2nc3ccccc3[nH]2)CC1, the remaining binding was 89% (cell-free assay; competition with immobilised ligand; 1 µM).
The remaining binding of C[C@@H]1CCN(c2nccc(-c3cnn4ncccc34)n2)C1 is reported as 81% (binding; 1 µM).
Cc1cnc(Nc2ccc(C(=O)N3CCC(N4CCCC4)CC3)cc2)nc1-c1cc2ccccc2s1 gave a remaining binding of 14% (binding; competition with immobilised ligand; 1 µM).
The remaining binding of CN(C)c1nccc(-c2cnn3ncccc23)n1 is reported as 100% (binding; 1 µM).
The remaining binding of O=C(Nc1c[nH]nc1C(=O)NC1CCNCC1)c1cc(F)cc(F)c1 is reported as 83% (binding; competition with immobilised ligand; 1 µM).
The remaining binding of Nc1ncc2c(n1)-c1c([nH]c3ccc(C#CC4CC4)cc13)CCCC2 is reported as 76% (binding; competition with immobilised ligand; 1 µM).
The remaining binding of N[C@H]1CCN(c2nccc(-c3cnn4ncccc34)n2)C1 is reported as 90% (binding; 1 µM).
The remaining binding of O=C(c1ccc(Nc2nccc(-c3cc4ccccc4s3)n2)cc1)N1CCC(N2CCCC2)CC1 is reported as 52% (binding; competition with immobilised ligand; 1 µM).
The remaining binding of CNC(=O)[C@@H]1CC[C@@H](n2c(-c3ccc4cnccc4c3)nc3ccc(C(=O)NCc4cccc(C(N)=O)c4)cc32)C1 is reported as 100% (binding; competition with immobilised ligand; 1 µM).
N#Cc1ccccc1CSc1nnc2c(n1)[nH]c1ccccc12 gave a remaining binding of 94% (binding; competition with immobilised ligand; 10 µM).
With C[C@@H]1CN(c2ccc3ncc(-c4ccc5[nH]nc(C6CC6)c5c4)n3n2)C[C@H](C)O1 the remaining binding was 76% (binding; competition with immobilised ligand; 0.5 µM).
With CS(=O)(=O)c1cc(C2(NC(=O)c3cncc4c3cnn4-c3ccc(F)cc3)CC2)ccn1 the remaining binding was 90% (cell-free assay; competition with immobilised ligand; 1 µM).
The remaining binding of F[C@@H]1CCN(c2nccc(-c3cnn4ncccc34)n2)C1 is reported as 100% (binding; 1 µM).
For Cn1cc(Cl)c2c(Oc3c(F)cc(Nc4cc(Cl)nc(N)n4)cc3F)ccnc21, the remaining binding was 98% (cell-free assay; competition with immobilised ligand; 0.1 µM).
With COc1cnc(Nc2cccc(S(N)(=O)=O)c2)nc1N1CCN(c2ccccc2)C(=O)C1 the remaining binding was 82% (binding; competition with immobilised ligand; 1 µM).
The remaining binding of COc1ccc2c(O[C@@H]3C[C@H]4C(=O)N[C@]5(C(=O)O)CC5/C=C\CCCCC[C@H](NC(=O)OC5CCCC5)C(=O)N4C3)cc(-c3csc(NC(=O)C(C)C)n3)nc2c1C (stereo partly shown) is reported as 84% (cell-free assay; competition with immobilised ligand; 1 µM).
With FC(F)(F)Oc1cccc(-c2cnc3ccc(-c4ccncc4)nn23)c1 the remaining binding was 22% (cell-free assay; competition with immobilised ligand; 5 µM).
For CNCc1ccccc1-c1csc([C@H](C)Nc2nc(C)nc3cc(OC)c(OC)cc23)c1, the remaining binding was 92% (cell-free assay; competition with immobilised ligand; 1 µM).
The remaining binding of O=C(NCCCN1CCOCC1)c1ccc(Nc2ncc(Cl)c(-c3ccc(Cl)s3)n2)cc1 is reported as 10% (binding; competition with immobilised ligand; 1 µM).
COc1cc(-c2cn(C3CCc4ccccc4N(CC(F)(F)F)C3=O)nn2)ccc1-n1ccc(C)n1 (stereo not shown) has a remaining binding of 88% (cell-free assay; competition with immobilised ligand; 1 µM).
CN(C)c1ncc(F)c(-c2cnn3ncccc23)n1 has a remaining binding of 67% (binding; 1 µM).
For CCS(=O)(=O)c1cc2cc(C[C@@](O)(CC(C)(C)c3ccc(F)cc3C(N)=O)C(F)(F)F)[nH]c2cn1, the remaining binding was 99% (cell-free assay; competition with immobilised ligand; 1 µM).
CC1CCCN1c1nccc(-c2cnn3ncccc23)n1 (stereo not shown) gave a remaining binding of 94% (binding; 1 µM).
CC1=C(C#N)C(c2ccc3c(c2)c(NC(=O)c2ccccc2C)nn3C)C(C#N)=C(C)N1 gave a remaining binding of 86% (cell-free assay; competition with immobilised ligand; 1 µM).
The remaining binding of Cc1cnn2ncc(-c3ccnc(N(C)C)n3)c2c1 is reported as 97% (binding; 1 µM).
